Consider six compounds from ChEMBL document CHEMBL4308850, “Design of a True Bivalent Ligand with Picomolar Binding Affinity for a G Protein-Coupled Receptor Homodimer” (J Med Chem, 2018).

Active and inactive are the calls of the source. The rule behind the calls is not given here.

The target in assay [1] is T1, D(2) dopamine receptor (Homo sapiens, UniProt P14416). Put plainly: Displacement of [3H]-YM-09151-2 from dopamine D2 receptor (unknown origin) in sheep brain striatum membranes after 2 hrs by scintillation counting. To be noted: Ovis aries (sheep). Type of assay: cell membranes. The procedure, abridged: (§1)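 Sheep striatal membranes (50 mM Tris-HCl pH 7.4, protease inhibitors; 0.2 mg protein/mL) incubated 2 h at room temperature in Tris-HCl with 10 mM MgCl2, 0.8 nM free [3H]YM-09151-2 and rising ligand concentrations; nonspecific binding with 30 μM dopamine. Filtration on PEI-soaked GF/C, scintillation counting; fitted to two-state dimer model. Lines 5 and 6: membranes preincubated 1 h with the named TAT-TM6 peptide first.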
T1 sequence (P14416 whole entry): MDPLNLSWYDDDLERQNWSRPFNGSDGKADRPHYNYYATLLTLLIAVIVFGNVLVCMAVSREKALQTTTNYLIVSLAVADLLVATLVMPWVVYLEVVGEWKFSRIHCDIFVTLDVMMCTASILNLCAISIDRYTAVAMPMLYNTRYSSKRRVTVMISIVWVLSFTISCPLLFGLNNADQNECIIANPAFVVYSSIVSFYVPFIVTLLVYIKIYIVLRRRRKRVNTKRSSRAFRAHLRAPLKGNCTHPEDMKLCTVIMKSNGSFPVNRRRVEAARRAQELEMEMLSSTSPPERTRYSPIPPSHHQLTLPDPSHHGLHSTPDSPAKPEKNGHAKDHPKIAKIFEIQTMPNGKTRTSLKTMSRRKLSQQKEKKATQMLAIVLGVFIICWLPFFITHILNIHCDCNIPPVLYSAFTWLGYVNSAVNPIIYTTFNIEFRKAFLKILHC
On the technique in general: In a radioligand displacement assay an active substance lowers the binding of a labelled ligand.

Assay [2] concerns the target T1, D(2) dopamine receptor. Put plainly: Displacement of [3H]-YM-09151-2 from dopamine D2 receptor (unknown origin) in sheep brain striatum membranes preincubated with TAT-TM6 A2AR peptide for 1 h before addition of compound and radioligand and measured after 2 hrs by scintillation counting. Type of assay: cell membranes. The procedure, abridged: as §1
Assay [3] addresses T1, D(2) dopamine receptor. Nature of the assay: Displacement of [3H]-YM-09151-2 from dopamine D2 receptor (unknown origin) in sheep brain striatum membranes preincubated with TAT-TM6 D2R peptide for 1 h before addition of compound and radioligand and measured after 2 hrs by scintillation counting. Type of assay: cell membranes. Put shortly:
as §1

In assay [4] the target is T1, D(2) dopamine receptor. Put plainly: Antagonist activity at human dopamine D2 receptor expressed in CHO cells co-expressing A2A receptor assessed as reduction in sumanirole-induced response after 90 mins by DMR analysis. Type of assay: cell-based. Put shortly:
(§2)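 CHO cells stably co-expressing human A2AR and D2R, seeded 7,000/well 24 h before assay (70–80% confluent). Washed into assay buffer (medium, 20 mM HEPES pH 7.15, 0.1% DMSO, 0.1% BSA), equilibrated 2 h at 24°C; 10 min baseline, antagonist added and read 30 min, then sumanirole (100 nM solution) added and DMR wavelength shift (pm) recorded ≥90 min; expressed as % maximal sumanirole effect.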

Assay [5] has as its target T1, D(2) dopamine receptor. Nature of the assay: Binding affinity to human dopamine D2 receptor transfected in HEK293 cells co-expressing nYFP (1 to 155 residues) and cYFP (156 to 238 residues) at 100 nM after 10 mins by fluorescence complementation assay. Type of assay: cell-based. The procedure, abridged: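 HEK-293T cells transiently co-transfected (lipofectamine) with D2R-nYFP and D2R-cYFP; after 48 h, cells in HBSS with 0.1% glucose (20 μg protein, 50,000 cells/well) treated with 100 nM ligand or HBSS for 10 min. Fluorescence read at 530 nm emission, 400 nm excitation; background from cells lacking fusion proteins subtracted.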

Assay [6] deals with T1, D(2) dopamine receptor. Put plainly: Antagonist activity at human dopamine D2 receptor expressed in CHO cells co-expressing A2A receptor assessed as reduction in sumanirole-induced response at 0.5 uM after 90 mins by DMR analysis. The class given is cell-based. Put shortly:
as §2

Assay [7] deals with T1, D(2) dopamine receptor. The following applies: CHO, 1 uM.

Take `O=C(O)CCC(=O)Nc1ccc(CCN2CN(c3ccccc3)C3(CCN(CCCC(=O)c4ccc(F)cc4)CC3)C2=O)cc1`: the K on D(2) dopamine receptor [1] was determined as 0.7 nM.

One may read the IC50 as the concentration that gives 50% inhibition. Consider `COC(=O)CN(CC(=O)NCCOCCOCCNC(C)=O)CC(=O)NCCOCCOCCNC(=O)CCC(=O)Nc1ccc(CCN2CN(c3ccccc3)C3(CCN(CCCC(=O)c4ccc(F)cc4)CC3)C2=O)cc1`, for which the K on D(2) dopamine receptor [1] was determined as 0.77 nM; on D(2) dopamine receptor [2], 0.8 nM; at D(2) dopamine receptor [3], 0.8 nM. Moreover, the IC50 at D(2) dopamine receptor [4] was determined as 280 nM. Further, on D(2) dopamine receptor [5], the outcome was inactive.

`COC(=O)CN(CC(=O)NCCOCCOCCNC(=O)CCC(=O)Nc1ccc(CCN2CN(c3ccccc3)C3(CCN(CCCC(=O)c4ccc(F)cc4)CC3)C2=O)cc1)CC(=O)NCCOCCOCCNC(=O)CCC(=O)Nc1ccc(CCN2CN(c3ccccc3)C3(CCN(CCCC(=O)c4ccc(F)cc4)CC3)C2=O)cc1`: the K was 0.021 nM on D(2) dopamine receptor [1], 0.05 nM at D(2) dopamine receptor [2] and 1.1 nM on D(2) dopamine receptor [3]. Moreover, the inhibition entry on D(2) dopamine receptor [6] is “Active”. For the same compound, the IC50 at D(2) dopamine receptor [4] came to 15 nM. In addition, the outcome on D(2) dopamine receptor [5] was inactive.

As for `O=C(CCCN1CCC2(CC1)C(=O)NCN2c1ccccc1)c1ccc(F)cc1`, the inhibition result at D(2) dopamine receptor [7] was “Active”.

For `COC(=O)CN(CC(=O)NCCCOCCOCCOCCCNC(=O)CCC(=O)Nc1ccc(CCN2CN(c3ccccc3)C3(CCN(CCCC(=O)c4ccc(F)cc4)CC3)C2=O)cc1)CC(=O)NCCCOCCOCCOCCCNC(=O)CCC(=O)Nc1ccc(CCN2CN(c3ccccc3)C3(CCN(CCCC(=O)c4ccc(F)cc4)CC3)C2=O)cc1`, the K on D(2) dopamine receptor [1] is 0.07 nM. Besides, the inhibition entry at D(2) dopamine receptor [6] is “Active”.

For `COC(=O)CN(CC(=O)NCCCOCCOCCOCCCNC(C)=O)CC(=O)NCCCOCCOCCOCCCNC(=O)CCC(=O)Nc1ccc(CCN2CN(c3ccccc3)C3(CCN(CCCC(=O)c4ccc(F)cc4)CC3)C2=O)cc1`, the K on D(2) dopamine receptor [1] stood at 1.5 nM.
